The nature of series [1]: melting temperature; fluorescence melt of hairpins on a sequencing array, two-state fit, raised by 9.35 °C to match UV melts. Conditions: sodium 0.088 M. The method in brief: (§1)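 Melting temperature and folding enthalpy were obtained by bootstrapped two-state fitting. Fits used Cy3 fluorescence of library hairpins with annealed Cy3 and quencher oligos on a sequenced MiSeq flow cell, imaged in 50 mM Na-HEPES pH 8.0, 25 mM NaCl in 2.5 °C steps up to 60 °C and normalised to pre-quench Cy3 and control constructs. Four replicates were combined by inverse-variance weighting, and fitted temperatures were raised by 9.35 °C to match UV melts.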

Series [2] is described as follows: folding enthalpy; higher = less favourable; fluorescence melt of hairpins on a sequencing array, two-state fit. Conditions: sodium 0.088 M. The method in brief: as §1

Regarding GACCACGAAAGTGAAGTC ((((((....)))..))), the Tm in series [1] stood at 40.2 °C. Further, the folding enthalpy in series [2] is -21.7 kcal/mol.
In the same order, the values of GTGTTAGGAAACTAACAC (((((((....))))))) are 57.8 °C and -42.1 kcal/mol.
Turning to GATCTGCAAGCAGATC ((((((....)))))), the Tm in series [1] stood at 57.6 °C. In addition, the folding enthalpy in series [2] was -40.2 kcal/mol.
Take GATCGCAATCGCGATC ((((((....)))))): in series [1], the Tm worked out at 67.9 °C. In addition, the folding enthalpy in series [2] is -32.2 kcal/mol.
For GGATCAGGAAACTGGTTC (.(.(((....))).).), in that order: 29.1 °C and -12.2 kcal/mol.
In the same order, the values of GATCCCTCACGGGATC ((((((....)))))) are 59 °C and -39.5 kcal/mol.
In the same order, the values of GAATACGAAAGTAATTC ((((((....))).))) are 34.1 °C and -13.6 kcal/mol.
GGCACCGCGAAAGCGGCC (((..(((....)))))): in series [1], the Tm stood at 40 °C. In addition, the folding enthalpy in series [2] is -8.53 kcal/mol.
For GCAGAGCGAAAGCCGTGC (((..((....))..))), in that order: 42.1 °C and -16.4 kcal/mol.
For the sequence GCGTCGCGAAAGCTACGC ((((.((....)).)))), the Tm in series [1] came out at 66.9 °C. Besides, the folding enthalpy in series [2] was -29.4 kcal/mol.
